Reference: ChEMBL document CHEMBL1145924 (J Med Chem, 2003)
Several values for one entry are separate records, joined by “and”; a condition that tells them apart may be missing. Equal values may be shown once.

What was measured:
[1] = species on record: Cavia porcellus; assay: Apparent pA2 value at 3 nM concentration of mepyramine in guinea pig ileum; assay type: functional; details: read-out: pA2 (converted)
[2] = biological target: Histamine H1 receptor (Cavia porcellus) (UniProt P31389); assay: Concentration required for agonistic activity against histamine in guinea pig ileum; assay type: functional, tissue-based
[3] = biological target: Histamine H1 receptor (Cavia porcellus) (UniProt P31389); assay: Maximum response (E max) against histamine H1 receptor in guinea pig ileum; assay type: tissue-based
[4] = biological target: Histamine H3 receptor (Cavia porcellus, UniProt Q9JI35); assay: Tested for Antagonistic activity at histamine H3 receptor in guinea pig ileal longitudinal muscle in the presence of mepyramine at a concentration of 1-3 micro M; assay type: functional; details: read-out: pA2 (converted)
Method in brief: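 Field-stimulated ileal longitudinal muscle (15 V, 0.5 ms, 0.1 Hz), 37 °C, mepyramine 1–3 μM throughout. […] Antagonists used only at concentrations not blocking M3 receptors; apparent pA2 from rightward shift.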

[5] = biological target: Histamine H1 receptor (Cavia porcellus) (UniProt P31389); assay: (§1) Equilibrium dissociation constant (pKp) against histamine H1 receptor in guinea pig ileum; assay type: tissue-based
[6] = biological target: T1, Histamine H1 receptor (Cavia porcellus, UniProt P31389); assay: Effective concentration against histamine H1 receptor in guinea pig ileum; assay type: tissue-based
[7] = biological target: Muscarinic acetylcholine receptor M3 (Cavia porcellus, UniProt Q8VH26); assay: Antagonistic activity for carbachol induced contractions in guinea pig ileum against Muscarinic acetylcholine receptor M3 in the presence of mepyramine at a concentration of 1-3 micro M; assay type: functional, tissue-based; details: read-out: pA2 (converted)
[8] = biological target: Histamine H2 receptor (Cavia porcellus) (UniProt P47747); details: Cardiac atrium
[9] = biological target: T1, Histamine H1 receptor; assay: Effective concentration against histamine H1 receptor in endothelium-Denuded rings of guinea pig Aorta
[10] = biological target: Histamine H1 receptor (Rattus norvegicus) (UniProt P31390); assay: Maximum response (E max) against H1 receptor in rat aorta; assay type: tissue-based
[11] = biological target: T2, Histamine H1 receptor (Rattus norvegicus, UniProt P31390); assay: Apparent pA2 value of compound at 50 nM concentration of mepyramine in rat aorta; assay type: functional, tissue-based; details: read-out: pA2 (converted)
[12] = biological target: Histamine H1 receptor (Cavia porcellus) (UniProt P31389); assay: Maximum response (E max) against H1 receptor in guinea pig ileum; assay type: tissue-based
[13] = species on record: Cavia porcellus; assay: Full pA2 value of compound at 3-30 nM concentration of mepyramine in guinea pig ileum; assay type: functional; details: read-out: pA2 (converted)
[14] = biological target: T2, Histamine H1 receptor; assay: (§2) Effective concentration against histamine H1 receptor in rat aorta
[15] = biological target: T1, Histamine H1 receptor; assay: Apparent pA2 value of compound at 10 nM concentration of mepyramine in guinea pig aorta
[16] = species on record: Cavia porcellus; assay: Apparent pD2 value of compound at 3 nM concentration of mepyramine in guinea pig ileum; assay type: functional
[17] = species on record: Cavia porcellus; assay: tissue or blood; details: Ileum, read-out: pA2 (converted)
[18] = biological target: Histamine H1 receptor (Cavia porcellus) (UniProt P31389); assay: Concentration required for agonistic activity against histamine H1 receptor in guinea pig ileum; assay type: functional, tissue-based
[19] = species on record: Cavia porcellus; assay: Apparent pA2 value of compound at 10 nM concentration of mepyramine in guinea pig aorta
[20] = biological target: T1, Histamine H1 receptor; assay: as above; remark: listed apart in the source
[21] = species on record: Cavia porcellus; assay: Full pA2 value of compound at 2-100 nM concentration of mepyramine in guinea pig ileum; assay type: functional; details: read-out: pA2 (converted)
[22] = biological target: Histamine H1 receptor (Cavia porcellus) (UniProt P31389); assay: Maximum response (E max) against Histamine H1 receptor in guinea pig ileum; assay type: tissue-based
[23] = biological target: Histamine H2 receptor (Cavia porcellus, UniProt P47747); assay: Tested for inhibition of histamine H2 receptor-induced rise in heart rate in guinea pig right atrium in the presence of mepyramine at a concentration of 0.3 micro M; assay type: tissue-based, Cardiac atrium
[24] = biological target: T1, Histamine H1 receptor; assay: Apparent pA2 value of compound at 10 nM concentration of mepyramine in guinea pig aorta; remark: listed apart in the source
[25] = species on record: Cavia porcellus; assay: Apparent pA2 value of compound at 3 nM concentration of mepyramine in guinea pig ileum
[26] = biological target: T2, Histamine H1 receptor; assay: as §2; assay type: tissue-based
[27] = biological target: Histamine H1 receptor (Cavia porcellus) (UniProt P31389); assay: as §1; assay type: functional, tissue-based
[28] = species on record: Cavia porcellus; assay: Apparent pA2 value of compound at 100 nM concentration of mepyramine in guinea pig aorta

T1 sequence (P31389 whole entry): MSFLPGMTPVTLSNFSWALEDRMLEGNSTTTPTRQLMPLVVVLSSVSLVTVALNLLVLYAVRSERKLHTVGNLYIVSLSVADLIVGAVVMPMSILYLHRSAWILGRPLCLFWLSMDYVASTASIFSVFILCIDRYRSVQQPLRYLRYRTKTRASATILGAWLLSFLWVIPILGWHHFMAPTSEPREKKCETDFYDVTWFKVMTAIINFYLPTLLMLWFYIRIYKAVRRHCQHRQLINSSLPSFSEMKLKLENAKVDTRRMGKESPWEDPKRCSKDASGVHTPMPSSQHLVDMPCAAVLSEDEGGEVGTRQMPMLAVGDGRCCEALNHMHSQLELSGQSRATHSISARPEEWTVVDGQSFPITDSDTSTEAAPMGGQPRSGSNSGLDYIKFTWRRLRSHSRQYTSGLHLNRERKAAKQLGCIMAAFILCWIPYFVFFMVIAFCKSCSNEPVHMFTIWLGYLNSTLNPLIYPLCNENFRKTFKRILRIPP
Sequence of Histamine H1 receptor (Cavia porcellus) (P31389 whole entry): as above
Sequence of Histamine H2 receptor (Cavia porcellus) (P47747 whole entry): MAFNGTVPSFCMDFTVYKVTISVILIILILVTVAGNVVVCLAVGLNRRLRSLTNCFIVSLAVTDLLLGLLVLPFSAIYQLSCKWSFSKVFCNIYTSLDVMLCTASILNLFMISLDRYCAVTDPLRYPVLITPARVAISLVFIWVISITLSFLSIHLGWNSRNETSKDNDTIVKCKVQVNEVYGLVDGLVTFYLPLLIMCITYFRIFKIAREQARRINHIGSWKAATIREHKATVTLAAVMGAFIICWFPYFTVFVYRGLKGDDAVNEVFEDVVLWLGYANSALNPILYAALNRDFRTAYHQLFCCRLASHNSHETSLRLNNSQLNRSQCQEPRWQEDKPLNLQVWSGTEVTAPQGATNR
Sequence of Histamine H3 receptor (Q9JI35 whole entry): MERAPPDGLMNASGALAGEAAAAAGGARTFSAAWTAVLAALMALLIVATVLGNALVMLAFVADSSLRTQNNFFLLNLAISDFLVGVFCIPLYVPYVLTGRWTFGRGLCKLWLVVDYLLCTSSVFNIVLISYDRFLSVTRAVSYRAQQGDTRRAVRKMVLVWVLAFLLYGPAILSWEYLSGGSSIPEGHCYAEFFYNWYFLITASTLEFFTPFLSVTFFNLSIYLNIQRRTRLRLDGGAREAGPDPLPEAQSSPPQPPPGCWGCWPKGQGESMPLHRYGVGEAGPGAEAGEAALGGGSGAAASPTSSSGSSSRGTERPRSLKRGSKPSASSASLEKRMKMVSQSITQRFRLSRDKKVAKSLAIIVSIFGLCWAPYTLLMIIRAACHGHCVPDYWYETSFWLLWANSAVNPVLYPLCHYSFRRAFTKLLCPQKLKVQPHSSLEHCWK
Sequence of Muscarinic acetylcholine receptor M3 (Q8VH26 whole entry): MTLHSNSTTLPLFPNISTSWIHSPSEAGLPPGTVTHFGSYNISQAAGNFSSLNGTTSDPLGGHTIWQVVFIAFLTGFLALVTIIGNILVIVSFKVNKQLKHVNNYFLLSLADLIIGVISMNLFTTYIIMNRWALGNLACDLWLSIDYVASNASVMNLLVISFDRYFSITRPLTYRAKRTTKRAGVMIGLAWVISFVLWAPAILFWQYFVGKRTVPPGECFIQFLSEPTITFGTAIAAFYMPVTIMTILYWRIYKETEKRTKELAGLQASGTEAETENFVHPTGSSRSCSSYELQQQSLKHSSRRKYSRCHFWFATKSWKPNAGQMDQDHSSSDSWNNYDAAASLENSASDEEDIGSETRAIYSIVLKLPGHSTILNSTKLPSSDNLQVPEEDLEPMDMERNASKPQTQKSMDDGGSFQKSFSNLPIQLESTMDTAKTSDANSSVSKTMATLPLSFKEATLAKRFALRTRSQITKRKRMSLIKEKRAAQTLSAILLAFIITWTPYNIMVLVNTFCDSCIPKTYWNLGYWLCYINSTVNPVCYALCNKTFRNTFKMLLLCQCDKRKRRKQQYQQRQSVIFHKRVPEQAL
Sequence of Histamine H1 receptor (Rattus norvegicus) (P31390 whole entry): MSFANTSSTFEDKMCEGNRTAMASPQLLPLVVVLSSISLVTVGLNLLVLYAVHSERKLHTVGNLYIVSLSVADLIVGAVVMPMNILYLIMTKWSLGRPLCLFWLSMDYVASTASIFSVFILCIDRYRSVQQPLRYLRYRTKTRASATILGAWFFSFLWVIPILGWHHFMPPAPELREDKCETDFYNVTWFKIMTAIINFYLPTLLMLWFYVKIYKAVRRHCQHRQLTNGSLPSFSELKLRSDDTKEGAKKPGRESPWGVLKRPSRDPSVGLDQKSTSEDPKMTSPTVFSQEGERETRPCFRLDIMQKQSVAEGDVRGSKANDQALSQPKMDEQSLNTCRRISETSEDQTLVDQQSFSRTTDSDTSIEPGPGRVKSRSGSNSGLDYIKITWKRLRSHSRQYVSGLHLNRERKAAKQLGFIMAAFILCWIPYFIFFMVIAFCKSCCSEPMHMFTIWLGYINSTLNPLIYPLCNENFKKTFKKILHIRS
T2 sequence (P31390 whole entry): as above
Sequence of Histamine H2 receptor (P47747 whole entry): as the sequence (P47747 whole entry) above

SMILES | Kb [1] [nM] | Concentration [2] [µM] | Emax [3] | Kb [4] [nM] | pKp [5] | EC50 [6] [nM] | Kb [7] [nM] | pD2 [8] | EC50 [9] [nM] | also measured
c1ccc(C(CCc2nc(CCNCCCCCc3ccccn3)c[nH]2)c2ccccc2)cc1 | 1.82 | 3 | 83% | > 316 | 6.74 | 15.5 | 513 | 5.02 |  | 
NCCc1cnc(CCC(c2ccccc2)c2ccccc2)[nH]1 |  |  |  |  |  |  |  |  | 158 | 
c1ccc(C(CCc2nc(CCNCCCCc3ccccn3)c[nH]2)c2ccccc2)cc1 |  | 3 | 89% | > 501 | 7.45 | 6.92 | 741 | 4.78 | 14.1 | Emax [10]: 65%; Kb [11]: 6.17 nM; Emax [12]: 89%; Kb [13]: 0.661 nM; EC50 [14]: 240 nM; Kb [15]: 1.62 nM
c1ccc(C(CCc2nc(CCNCCCc3c[nH]cn3)c[nH]2)c2ccccc2)cc1 | 1.86 | 0.1 | 95% | 123 | 7.14 | 13.5 | 776 | 3.92 |  | 
c1ccc(C(CCc2nc(CCNCCCc3ccncc3)c[nH]2)c2ccccc2)cc1 |  | 10 | 48% |  | 5.69 | 269 |  | 4.36 |  | pD2 [16]: 8.49
c1ccc(C(CCc2nc(CCNCCCCCc3ccncc3)c[nH]2)c2ccccc2)cc1 |  | 10 | 57% |  | 5.9 | 95.5 |  | 4.12 |  | pD2 [16]: 8.63
NCCc1c[nH]cn1 [HISTAMINE] |  |  |  |  |  |  |  |  |  | Kb [17]: 0.851 nM
NCCc1c[nH]c(CCC(c2ccccc2)c2ccccc2)n1 |  |  | 100% and 84% |  | 6.04 |  |  |  |  | Emax [10]: 50%; Concentration [18]: 3 µM; Kb [19]: 0.977 nM
c1ccc(C(CCc2nc(CCNCCc3cccnc3)c[nH]2)c2ccccc2)cc1 | 0.851 | 10 | 64% | > 501 | 6.52 | 77.6 | 7080 | 4.62 | 83.2 | Emax [12]: 64%; Kb [20]: 3.24 nM
c1ccc(C(CCc2nc(CCNCCCCc3ccncc3)c[nH]2)c2ccccc2)cc1 | 1.12 | 10 | 84% |  | 6.56 | 24 |  | 4.59 |  | 
c1ccc(C(CCc2nc(CCNCCc3ccncc3)c[nH]2)c2ccccc2)cc1 | 1.48 | 10 | 78% | > 501 | 6.02 | 115 | 1000 | 4.37 |  | 
c1ccc(C(CCc2nc(CCNCCc3cnc[nH]3)c[nH]2)c2ccccc2)cc1 |  |  |  | > 1000 | 7.67 | 5.5 | 4790 |  | 9.77 | Kb [21]: 1.48 nM; Emax [10]: 56%; Concentration [18]: 0.1 µM; Emax [22]: 96%; Kb [11]: 9.55 nM; Emax [12]: 96%; EC50 [23]: 10000 nM; EC50 [14]: 295 nM; Kb [24]: 3.24 nM
c1ccc(C(CCc2nc(CCNCCCCc3cccnc3)c[nH]2)c2ccccc2)cc1 | 1.7 | 3 | 88% |  | 6.88 | 13.5 |  | 4.77 |  | 
c1ccc(C(CCc2nc(CCNCCCc3cccnc3)c[nH]2)c2ccccc2)cc1 | 1.82 | 10 | 48% |  | 6.18 | 117 |  | 4.05 |  | 
CNCCc1cnc(CCC(c2ccccc2)c2ccccc2)[nH]1 |  |  |  |  |  |  |  |  | 39.8 | 
c1ccc(C(CCc2nc(CCNCCCc3ccccn3)c[nH]2)c2ccccc2)cc1 |  | 3 |  | > 316 | 7.13 | 21.4 | 457 | 4.96 |  | Emax [12]: 80%; Kb [25]: 1.66 nM
c1ccc(C(CCc2nc(CCNCCCCCc3cccnc3)c[nH]2)c2ccccc2)cc1 | 1.48 | 3 | 84% | > 316 | 6.61 | 26.3 | 562 | 5.25 |  | 
c1ccc(C(CCc2nc(CCNCCc3ccccn3)c[nH]2)c2ccccc2)cc1 |  | 10 | 92% | > 501 |  | 21.4 | 5010 | 4.37 | 81.3 | Emax [10]: 59%; EC50 [26]: 525 nM; Kb [11]: 10.5 nM; Emax [12]: 92%; pKp [27]: 7.15; Kb [25]: 1.74 nM; Kb [15]: 4.37 nM
CNCCc1c[nH]c(CCC(c2ccccc2)c2ccccc2)n1 |  |  |  |  | 6.45 |  |  |  |  | Kb [28]: 1.78 nM
c1ccc(C(CCc2nc(CCNCCCCc3c[nH]cn3)c[nH]2)c2ccccc2)cc1 |  | 10 | 86% | 10.2 | 6.17 | 123 | 417 | 4.12 |  | Kb [25]: 1.7 nM
